# Calls of active or inactive are those of the source. No cut-off for these calls is given here.
# How the values were obtained:
# HL-60 [1] = test: The compound was tested in vitro for growth inhibition against HL-60(human promyelocytic leukemia) cell line in the dark; type: functional, cell-based
# Cavia porcellus [2] = species: Cavia porcellus; test: The compound was tested for photo antiproliferative activity and ability to induce erythema on guinea pig skin; --- = absent; type: functional, organism-based
# How it was run: (§1)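 Depilated albino guinea pigs (outbred Dunkin-Hartley) given topical ethanol solution on skin, new compounds up to 50 μg cm-2, 5-MOP and 8-MOP at 10 μg cm-2; kept dark 45 min, then treated skin irradiated with 20 kJ m-2 UVA (lamps emitting over 90% at 365 nm); erythema scored after 48 h.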
# HeLa [3] = test: The compound was tested in vitro for growth inhibition against HeLa(human cervix adenocarcinoma) cell line in the presence of UVA(ultra violet A irradiated); type: functional, cell-based; settings: light or radiation study
# How it was run: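 HeLa (F-12 with 10% heat-inactivated FCS) seeded 10^5/well for 24 h; medium changed to phenol red-free DMEM with test agent, 1 h later irradiated with UVA 0.793 J cm-2 at 365 nm; drug medium removed, cells kept 24 h in complete F-12; trypan blue viability; IC50 as 50% cell-number reduction versus control.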
# HeLa [4] = test: The compound was tested in vitro for growth inhibition against HeLa(human cervix adenocarcinoma) cell line in the dark; type: functional, cell-based
# HL-60 [5] = test: The compound was tested in vitro for growth inhibition against HL-60(human promyelocytic leukemia) cell line in the presence of UVA(ultra violet A irradiated); type: functional, cell-based; settings: HL-60, light or radiation study
# Cavia porcellus [6] = test: The compound was tested for photo antiproliferative activity and ability to induce erythema on guinea pig skin; +++ = strong (without edema); type: functional, organism-based; how it was run: as §1
# Cavia porcellus [7] = species: Cavia porcellus; test: The compound was tested for photo antiproliferative activity and ability to induce erythema on guinea pig skin; +-- = mild; type: functional, organism-based; how it was run: as §1
SMILES,IC50 (HL-60 [1]) [µM],Formation of erythema (Cavia porcellus [2]),IC50 (HeLa [3]) [µM],IC50 (HeLa [4]) [µM],IC50 (HL-60 [5]) [µM],Formation of erythema (Cavia porcellus [6]),Formation of erythema (Cavia porcellus [7])
Cc1cc(=O)oc2c(O)c3oc4ccccc4c3cc12,> 20,inactive,> 20,> 20,> 20,,
COc1c2c(C)cc(=O)oc2cc2oc3ccccc3c12,> 20,inactive,> 20,> 20,4.5,,
Cc1cc(=O)oc2c(OCCCN(C)C)c3oc4ccccc4c3cc12,4.2,inactive,0.08,9.6,0.6,,
Cc1cc(=O)oc2c(OCCCN(C)C)c3oc4c(c3cc12)CCCC4,12.4,,1.2,> 20,0.6,strong (without edema),
COc1c2c(C)cc(=O)oc2cc2oc3c(c12)CCCC3,> 20,inactive,4.6,> 20,4.9,,
Cc1cc(=O)oc2cc3oc4ccccc4c3c(O)c12,> 20,inactive,> 20,> 20,> 20,,
Cc1cc(=O)oc2c(O)c3oc4c(c3cc12)CCCC4,> 20,inactive,> 20,> 20,> 20,,
COc1c2occc2cc2ccc(=O)oc12 [METHOXSALEN],> 20,,10,> 20,5.4,Active,
Cc1cc(=O)oc2cc3oc4c(c3c(O)c12)CCCC4,> 20,inactive,> 20,> 20,7.3,,
COc1c2oc(=O)cc(C)c2cc2c3c(oc12)CCCC3,> 20,inactive,> 20,> 20,3.5,,
Cc1cc(=O)oc2cc3oc4ccccc4c3c(OCCCN(C)C)c12,9.2,inactive,2.8,> 20,0.73,,
COc1c2oc(=O)cc(C)c2cc2c1oc1ccccc12,> 20,inactive,> 20,> 20,6.4,,
Cc1cc(=O)oc2cc3oc4c(c3c(OCCCN(C)C)c12)CCCC4,13.8,,3.7,> 20,3.4,,+--
COc1c2ccoc2cc2oc(=O)ccc12 [BERGAPTEN],> 20,,16.3,> 20,3.35,Active,

# Reference: ChEMBL document CHEMBL1132689, “New tetracyclic analogues of photochemotherapeutic drugs 5-MOP and 8-MOP: synthesis, DNA interaction, and antiproliferative activity” (J Med Chem, 1999)
